The test system of data set [1] is Plasmodium berghei. The data set can be described thus: Antimalarial activity against trophozoite Plasmodium berghei infected in mouse assessed as increase in mean survival time administered as single dose 72 hrs after parasite infection. It is filed as functional, organism-based. The essentials:
(§1)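 Mice were infected with P. berghei trophozoites and given one subcutaneous dose of test compound 72 h later, up to a maximum of 640 mg/kg. Mean survival time of treated mice was compared with untreated controls. A 2.5-day prolongation counted as significant, and activity required a mean survival of at least 12 days. Cure meant 60-day survival without parasitemia.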

Data set [2] relates to Mus musculus. The data set can be described thus: Toxicity in trophozoite Plasmodium berghei infected in sc dosed mouse administered as single dose 72 hrs after parasite infection. In kind it is organism-based. As to conditions: in vivo. The procedure, abridged:
as §1

Data set [3] relates to Plasmodium gallinaceum. Description: Antimalarial activity against Plasmodium gallinaceum infected in chick assessed as increase in mean survival time at 640 mg/kg, sc administered as single dose 72 hrs after parasite infection. Particulars: route subcutaneous.
Data set [4] relates to Gallus gallus (chicken). Description: Toxicity in Plasmodium gallinaceum infected in chick at 640 mg/kg, sc administered as single dose 72 hrs after parasite infection. Particulars: in vivo.
For data set [5], the system named is Plasmodium berghei. Description: Antimalarial activity against trophozoite Plasmodium berghei infected in mouse assessed as increase in mean survival time at 640 mg/kg, sc administered as single dose 72 hrs after parasite infection. In kind it is functional. As to conditions: route subcutaneous. The essentials: (§2)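 Mice were infected with P. berghei trophozoites and given one subcutaneous dose of test compound 72 h later. The read-out was the increase in mean survival time of treated over control animals (MSTT vs MSTC); prolongation of 2.5 days was taken as significant, and a 12-day minimum mean survival was required for activity. Survivors at 60 days without parasitemia counted as cured. The maximum dose was 640 mg/kg.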

In data set [6] the test system is Plasmodium gallinaceum. Description: Antimalarial activity against Plasmodium gallinaceum infected in chick assessed as increase in mean survival time at 480 mg/kg, sc administered as single dose 72 hrs after parasite infection. As to conditions: route subcutaneous.
Data set [7] has as its system Plasmodium gallinaceum. Description: Antimalarial activity against Plasmodium gallinaceum infected in chick assessed as increase in mean survival time at 320 mg/kg, sc administered as single dose 72 hrs after parasite infection. Particulars: route subcutaneous.
In data set [8] the test system is Plasmodium berghei. The data set can be described thus: Antimalarial activity against trophozoite Plasmodium berghei infected in mouse assessed as increase in mean survival time at 320 mg/kg, sc administered as single dose 72 hrs after parasite infection. It is filed as functional. Particulars: route subcutaneous. The essentials:
as §2

Data set [9] relates to Plasmodium berghei. Description: Antimalarial activity against trophozoite Plasmodium berghei infected in mouse assessed as increase in mean survival time at 40 mg/kg, sc administered as single dose 72 hrs after parasite infection. In kind it is functional. As to conditions: route subcutaneous. The essentials:
as §2

Data set [10] relates to Plasmodium gallinaceum. Description: Antimalarial activity against Plasmodium gallinaceum infected in chick assessed as increase in mean survival time at 240 mg/kg, sc administered as single dose 72 hrs after parasite infection. As to conditions: route subcutaneous.
Data set [11] concerns Gallus gallus (chicken). Description: Toxicity in Plasmodium gallinaceum infected in chick at 480 mg/kg, sc administered as single dose 72 hrs after parasite infection. As to conditions: in vivo.
Data set [12] deals with Plasmodium berghei. The data set can be described thus: Antimalarial activity against trophozoite Plasmodium berghei infected in mouse assessed as increase in mean survival time at 80 mg/kg, sc administered as single dose 72 hrs after parasite infection. As to conditions: route subcutaneous. In kind it is functional. The essentials: as §2
The subject of data set [13] is Mus musculus. Description: Toxicity in trophozoite Plasmodium berghei infected in mouse at 640 mg/kg, sc administered as single dose 72 hrs after parasite infection. In kind it is organism-based. More on the design: dose 640 mg/kg, route subcutaneous. As to conditions: in vivo. The procedure, abridged: as §1
In data set [14] the test system is Plasmodium berghei. The data set can be described thus: Antimalarial activity against trophozoite Plasmodium berghei infected in mouse assessed as increase in mean survival time at 20 mg/kg, sc administered as single dose 72 hrs after parasite infection. In kind it is functional. Particulars: route subcutaneous. The procedure, abridged: as §2
In data set [15] the test system is Plasmodium berghei. Description: Antimalarial activity against trophozoite Plasmodium berghei infected in mouse assessed as increase in mean survival time at 160 mg/kg, sc administered as single dose 72 hrs after parasite infection. It is filed as functional. As to conditions: route subcutaneous. The essentials: as §2
Data set [16] concerns Plasmodium berghei. The data set can be described thus: Antimalarial activity against trophozoite Plasmodium berghei infected in mouse assessed as increase in mean survival time at 10 mg/kg, sc administered as single dose 72 hrs after parasite infection. In kind it is functional. As to conditions: route subcutaneous. The essentials:
as §2

In data set [17] the test system is Plasmodium gallinaceum. The data set can be described thus: Antimalarial activity against Plasmodium gallinaceum infected in chick assessed as increase in mean survival time at 160 mg/kg, sc administered as single dose 72 hrs after parasite infection. As to conditions: route subcutaneous.
Data set [18] relates to Plasmodium gallinaceum. Description: Antimalarial activity against Plasmodium gallinaceum infected in chick assessed as increase in mean survival time at 80 mg/kg, sc administered as single dose 72 hrs after parasite infection. Particulars: route subcutaneous.

The source made the active and inactive calls. No cut-off for these calls is given here.

As to `COc1ccc(-c2nnc(/N=C/N(C)C)nc2/N=C/N(C)C)cc1OC`, the result in data set [1] was inactive.

In the case of `Cc1nnc(S)nc1S`, the Activity entry in data set [2] and in data set [4] was “Toxic” throughout. Besides, the T/C in data set [3] was 4.4.

On to `CS(=O)(=O)c1ccc(-c2nnc(N)nc2N)cc1`, for which the Activity result in [2] is “Toxic”.

With `Cc1ccc(-c2nnc(N)nc2N)cc1Cl`, the T/C in data set [5] worked out at 9.9.

Regarding `CSc1nnc(C)c(SC)n1`, the Activity result in data set [2] is on record as “Toxic”.

In the case of `Cc1n[nH]c(=S)[nH]c1=O`, in data set [2], the Activity result is on record as “Toxic”.

In the case of `Nc1nnc(-c2ccccc2)c(-c2ccccc2)n1`, the Activity entry in [2] was “Toxic”.

For the compound `Cc1ccc(S(=O)(=O)NC(=O)Nc2nnc(-c3ccc4c(c3)OCO4)c(N)n2)cc1`, the outcome in data set [1] was inactive.

Turning to `COc1ccc(-c2nnc(NC(=O)Nc3ccccc3)nc2N)cc1OC`, in data set [1], the outcome was inactive.

Turning to `CN(C)/C=N/c1nnc(-c2ccc3c(c2)OCO3)c(/N=C/N(C)C)n1`, the MST in data set [5] was 5.9 days. Besides, the T/C in data set [6] is on record as 1.5. Besides, the result in data set [1] was inactive.

`Cc1ccc(-c2nnc(N)nc2N)cc1C`: the MST in data set [5] turned out to be 4.9 days.

Take `COc1ccc(-c2nnc(N)nc2N)cc1OC`: the T/C in data set [7] is 7. Moreover, the MST was 11.7 days in data set [5] and 10.1 days in [8].

`Nc1nnc(-c2ccc(C(F)(F)F)cc2)c(N)n1`: the T/C in [9] is reported as 12.8; in data set [10], 6.4; in [5] it was 0; in data set [3] it was 9.9; in [8] it was 0; in data set [12] it was 0. For the same compound, the T/C in data set [14] was 12.8; in data set [6], 9.9; in data set [15] it was 0; in data set [16] it was 6.8. For the same compound, the Activity entry in data set [11] and in data set [13] was “Toxic” throughout.

With `Nc1nnc(-c2cccc(C(F)(F)F)c2)c(N)n1`, the T/C in [7] came out at 1.5; in data set [10] it was 2.2. The MST in data set [5] was 4.6 days.

Regarding `N#C/C(=N/NC(=N)N)c1cccs1.O=[N+]([O-])O`, the Activity entry in [2] is listed as “Toxic”.

Take `Cc1nnc(N)nc1C`: the MST in data set [5] came out at 4.2 days. In addition, the outcome in data set [1] was inactive.

`Nc1nnc(-c2ccc3c(c2)OCO3)c(N)n1`: the T/C in [7] is given as 3.2; in data set [17], 3.2; in [5], 15.4; in [18], 1.7; in [8] it was 12.2; in data set [15] it was 7.1.

For the origin of these results see ChEMBL document CHEMBL3272167, “Antimalarials. 3. 1,2,4-Triazines” (J Med Chem, 1976).
